Assay outcomes deposited in PubChem by Johns Hopkins Ion Channel Center.
Compounds with a hit are over-represented: about 3.5% of the library has one in this group of screens.
RGS4 block – human RGS4 inhibition. B-score at 10 µM. P49798. HEK293 M3R/RGS4 inducible, Fluo-4 calcium flux; hits give high values; triggered by carbachol at its EC20. 310,000 compounds, 0.45% hits;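 active means B-score, a plate-corrected calcium signal, over three deviations above library mean, with baseline fluorescence within five deviations of library mean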;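 further: RGS4 expression induced by doxycycline in cells with stable M3 receptor; B-score is computed from the integrated fluorescence ratio over baseline after carbachol; higher B-score means a larger calcium signal and so more RGS4 inhibition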
Target sequence (P49798 whole entry, looked up): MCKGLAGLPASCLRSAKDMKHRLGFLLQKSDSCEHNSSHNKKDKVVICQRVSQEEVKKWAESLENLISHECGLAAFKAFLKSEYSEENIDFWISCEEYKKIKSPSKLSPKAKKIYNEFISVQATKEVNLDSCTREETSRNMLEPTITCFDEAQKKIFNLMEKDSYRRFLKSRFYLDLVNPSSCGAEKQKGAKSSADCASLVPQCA
MrgX1 allo act – allosterically activates human MrgX1 receptor signaling. 310,000 compounds, 0.63% hits. B-score at 10 µM. MrgX1-HEK293, Fluo-4 calcium flux, FDSS; hits give high values. AID 588675. Q96LB2;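 active means plate-corrected calcium response at least 3 library SD above typical, normal starting fluorescence, not activating the receptor alone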;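 further: compound read alongside a low EC10 to EC30 dose of BAM8-22 agonist; peak minus trough fluorescence over baseline measured at the second addition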
Target sequence (Q96LB2 whole entry, looked up): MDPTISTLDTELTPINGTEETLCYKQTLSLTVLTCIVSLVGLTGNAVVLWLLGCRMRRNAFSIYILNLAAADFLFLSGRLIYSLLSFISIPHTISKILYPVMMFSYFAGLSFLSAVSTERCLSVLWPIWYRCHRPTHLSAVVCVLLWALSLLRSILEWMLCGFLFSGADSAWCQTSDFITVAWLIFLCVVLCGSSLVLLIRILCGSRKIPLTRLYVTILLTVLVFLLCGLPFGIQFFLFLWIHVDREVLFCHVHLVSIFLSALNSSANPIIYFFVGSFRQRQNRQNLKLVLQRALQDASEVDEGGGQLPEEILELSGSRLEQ
MrgX1 antag – human MrgX1 receptor antagonism, primary screen | B-score at 10 µM | Q96LB2 | AID 588676 | 310,000 compounds, 1.3% hits | MRGX1-HEK293 calcium flux, Fluo-4, BAM8-22 antagonism; hits give low values;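 active means calcium-response B-score plate-corrected more than 3 library SD below zero, starting fluorescence within 5 deviations, no agonist response on first addition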;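 further: peak minus trough fluorescence over baseline after final BAM8-22 challenge near maximal dose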
RGS4 pot – potentiators or activators of RGS4; HEK293 M3R/inducible RGS4, carbachol calcium flux Fluo4; hits give low values; B-score at 10 µM; 310,000 compounds, 0.92% hits; AID 463111;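 active means B-score of the integrated calcium signal more than 4 SD below the library mean, with starting fluorescence not abnormally high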;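 further: negative B-score means reduced calcium response which marks RGS4 activation or potentiation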
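Material: M3R-expressing HEK293 line, RGS4 induced by doxycycline | Schedule: Overnight RGS4 induction, 30 min dye load 37 °C, 20 min compound RT | Measured by: Fluo4 fluorescence kinetic imaging of calcium | Read-out: Integrated calcium ratio converted to B score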
MrgX1 agonist – activates human MrgX1 receptor signaling; B-score at 10 µM; Q96LB2; MrgX1-HEK293 cells, Fluo-4 calcium fluorescence, agonist mode; hits give high values; 310,000 compounds, 0.44% hits; AID 588627;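 active means calcium response B-score plate-corrected fluorescence ratio at least 3 library SD, with starting fluorescence B-score inside 5 SD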
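Assay system: stable human MrgX1 HEK293 cell line. Quantity: 15,000 cells per well. Schedule: cells plated overnight, dye loaded 0.5 h 37 °C, 0.5 h room temperature. Detection: Fluo-4 NW calcium-flux fluorescence, kinetic read. Read-out basis: peak-minus-minimum fluorescence over baseline, converted to B scores. Control set: positive and negative control wells on each plate.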
Numbers stand for hits.

Results for CCCc1cc(-c2[nH]ncc2-c2ccc3c(c2)OCCCO3)c(O)cc1O ?
RGS4 block: inactive; MrgX1 allo act: inactive; MrgX1 antag: inactive; RGS4 pot: -7.9; MrgX1 agonist: inactive

Results for CC1(C)CC(=O)C([N+](=O)[O-])=C(NCCCC(=O)O)C1 ?
RGS4 block: inactive; MrgX1 allo act: inactive; MrgX1 antag: -5.4; RGS4 pot: inactive; MrgX1 agonist: inactive

How did COc1ccccc1OCCC(=O)OCC(=O)NC(C)c1ccccc1 (configuration not stated) do in these assays?
RGS4 block: inactive; MrgX1 allo act: inactive; MrgX1 antag: -6.1; RGS4 pot: inactive; MrgX1 agonist: inactive

Results for O=C(NC(=S)Nc1ccccc1N1CCCCC1)c1ccc(F)cc1Cl ?
RGS4 block: inactive; MrgX1 allo act: inactive; MrgX1 antag: inactive; RGS4 pot: -7; MrgX1 agonist: inactive

How did O=C(c1ccccc1F)N1CCN(S(=O)(=O)c2ccc(S(=O)(=O)N3CCCCCC3)cc2)CC1 do in these assays?
RGS4 block: inactive; MrgX1 allo act: inactive; MrgX1 antag: inactive; RGS4 pot: inactive; MrgX1 agonist: inactive

Results for CC(C)Cc1ccc(C(C)C(N)=NCCc2ccccc2)cc1 (configuration not stated) ?
RGS4 block: inactive; MrgX1 allo act: inactive; MrgX1 antag: inactive; RGS4 pot: -7.12; MrgX1 agonist: inactive

How did O=c1nc(Nc2ccc([N+](=O)[O-])cc2)[nH]c(=O)[nH]1 do in these assays?
RGS4 block: inactive; MrgX1 allo act: inactive; MrgX1 antag: inactive; RGS4 pot: inactive; MrgX1 agonist: inactive

What do the screens show for `Cc1cc(/C=C2\SC(=S)NC2=O)c(C)[nH]1`?
RGS4 block: inactive; MrgX1 allo act: inactive; MrgX1 antag: inactive; RGS4 pot: inactive; MrgX1 agonist: 38

What do the screens show for `COc1ccccc1-n1cc(CN2CCN(C3CCCC3)C(CCO)C2)cn1` (configuration not stated)?
RGS4 block: inactive; MrgX1 allo act: inactive; MrgX1 antag: inactive; RGS4 pot: inactive; MrgX1 agonist: inactive

Results for Cc1ccc2[nH]c(=O)c3cc(C(=O)NCCC(C)C)sc3c2c1 ?
RGS4 block: inactive; MrgX1 allo act: inactive; MrgX1 antag: inactive; RGS4 pot: inactive; MrgX1 agonist: inactive

Results for COc1ccc(/C=C2\CCC/C(=C\c3ccc(OC)c(OC)c3OC)C2=O)c(OC)c1OC ?
RGS4 block: inactive; RGS4 pot: inactive

How did Clc1ccc(OCCCCN2CCCCC2)cc1 do in these assays?
RGS4 block: inactive; MrgX1 allo act: inactive; MrgX1 antag: inactive; RGS4 pot: -7.1; MrgX1 agonist: inactive

How did NS(=O)(=O)c1ccc(CCNCc2cc(Br)ccc2OCc2ccccc2F)cc1 do in these assays?
RGS4 block: inactive; MrgX1 allo act: inactive; MrgX1 antag: -4.7; RGS4 pot: inactive; MrgX1 agonist: inactive

How did CCN(c1ccc(OC)cc1)S(=O)(=O)c1cc(-c2cc(C)no2)ccc1C(C)C do in these assays?
RGS4 block: inactive; MrgX1 allo act: inactive; MrgX1 antag: inactive; RGS4 pot: inactive; MrgX1 agonist: inactive

How did CCNC(=O)c1ccc(-n2nc(C(F)(F)F)c3c2CCCC3)cc1 do in these assays?
RGS4 block: inactive; MrgX1 allo act: inactive; MrgX1 antag: inactive; RGS4 pot: inactive; MrgX1 agonist: inactive

How did COc1ccc(/C=N/NC(=O)c2nnn(-c3nonc3N)c2-c2cccs2)cc1OC do in these assays?
RGS4 block: inactive; MrgX1 allo act: inactive; MrgX1 antag: inactive; RGS4 pot: inactive; MrgX1 agonist: inactive

Results for CCCCCCCCN1C(=O)N(C)C(N(O)C(=O)NC)C1(C)C (configuration not stated) ?
RGS4 block: inactive; MrgX1 allo act: inactive; MrgX1 antag: inactive; RGS4 pot: inactive; MrgX1 agonist: inactive

What do the screens show for `COc1ccc(-n2nc(C(=O)NCC(=O)Nc3cccc(NC(C)=O)c3)c3ccccc3c2=O)cc1`?
RGS4 block: inactive; MrgX1 allo act: inactive; MrgX1 antag: inactive; RGS4 pot: inactive; MrgX1 agonist: inactive

Results for COC1=C(Nc2ccccc2)C(=O)c2ccccc2C1=O ?
RGS4 block: inactive; MrgX1 allo act: 10.1; MrgX1 antag: inactive; RGS4 pot: inactive; MrgX1 agonist: inactive

Results for COc1ccccc1C(=O)NCCC(=O)N(C)CC(=O)Nc1ccc(C)cc1 ?
RGS4 block: inactive; MrgX1 allo act: inactive; MrgX1 antag: -5.17; RGS4 pot: inactive; MrgX1 agonist: inactive

How did COC(=O)c1ccc(/C=N/OCC(=O)NCc2ccc(F)cc2)cc1 do in these assays?
RGS4 block: inactive; MrgX1 allo act: inactive; MrgX1 antag: -5.4; RGS4 pot: inactive; MrgX1 agonist: inactive

Results for COc1ccccc1C(=O)NC(=O)COC(=O)Cn1[nH]c(=O)c2ccccc2c1=O ?
RGS4 block: inactive; MrgX1 allo act: inactive; MrgX1 antag: -4.5; RGS4 pot: inactive; MrgX1 agonist: inactive

Results for Cc1ccc(CSc2nnc(SCC(=O)N/N=C/c3ccc(C(=O)O)cc3)s2)cc1 ?
RGS4 block: inactive; MrgX1 allo act: inactive; MrgX1 antag: -5.15; RGS4 pot: inactive; MrgX1 agonist: inactive

What do the screens show for `COC(=O)c1ccc(-c2noc(CN(Cc3nccn3C)C(C)C)n2)cc1`?
RGS4 block: inactive; MrgX1 allo act: inactive; MrgX1 antag: inactive; RGS4 pot: -7.5; MrgX1 agonist: inactive

What do the screens show for `COc1ccc(NC(=O)N2CCN(c3nc(-c4cccc(OC)c4)cs3)CC2)cc1`?
RGS4 block: inactive; MrgX1 allo act: inactive; MrgX1 antag: inactive; RGS4 pot: -6.99; MrgX1 agonist: inactive

Results for C=C1CCC2[C@](C)(CO)[C@H](O)CC[C@@]2(C)[C@@H]1C/C=C1\C(=O)OC[C@H]1O (some centres not stated) ?
RGS4 block: inactive; MrgX1 allo act: inactive; MrgX1 antag: inactive; RGS4 pot: inactive; MrgX1 agonist: inactive

How did CC1(C)Cc2nc(N3CCCC3)c(C#N)cc2CO1 do in these assays?
RGS4 block: inactive; MrgX1 allo act: inactive; MrgX1 antag: inactive; RGS4 pot: inactive; MrgX1 agonist: inactive

What do the screens show for `CCN=c1scc(-c2ccc3c(c2)NC(=O)CO3)n1N=C1CCCC1`?
RGS4 block: inactive; MrgX1 allo act: inactive; MrgX1 antag: inactive; RGS4 pot: inactive; MrgX1 agonist: inactive

Results for C=CCn1c(SCC(=O)NCc2ccco2)nc2sc(C)c(C)c2c1=O ?
RGS4 block: inactive; MrgX1 allo act: inactive; MrgX1 antag: inactive; RGS4 pot: inactive; MrgX1 agonist: inactive

What do the screens show for `O=C(Nc1cccc(Cl)c1)Nc1ccc2nccnc2c1`?
RGS4 block: inactive; MrgX1 allo act: inactive; MrgX1 antag: -4.73; RGS4 pot: inactive; MrgX1 agonist: inactive
